# b-catenin transl: modulators of beta-catenin nuclear translocation, primary screen, imaging, HeLa cells, immunofluorescence, high-content | nuclear translocation activity, % at 5 µM | 190,000 compounds, 0.3% hits | AID 1665, 2009;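 active = nuclear translocation activity above 50% at 5 µM, with a well cell count of 50 or more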;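 also: per-cell ratio of nuclear to cytoplasmic median beta-catenin stain intensity; plate controls were DMSO negative control for no effect and GSK-3 inhibitor IX positive control for full effect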
#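 Test system: human HeLa cell line; Doses: 5 µM primary, 0.02–20 µM confirmation; Incubation: 24 h compound exposure, 37°C; Detection: beta-catenin immunofluorescence imaging with DAPI; Read-out: beta-catenin nuclear/cytoplasmic ratio, % activation.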
# HSV augment: enhancers of HSV replication in host cells, fold increase, host cell viability; HSV replication augmentation in cells; maximum fold increase; 220,000 compounds, 0.005% hits; in the data active = maximum fold increase above about 1.5; tested in PC3 cells
# L major viab: Leishmania major promastigote growth inhibition, primary screen. Leishmania major promastigotes, resazurin fluorescence viability. inhibition, % at 10 µM. AID 1063, 2008. 200,000 compounds, 9% hits; in the data active = inhibition above about 50%;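 also: promastigotes grown with compound for 44 hours at 28 °C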
# Dynein transport: inhibitors of GR-EGFP nuclear translocation, primary screen, dynein cargo transport inhibitor project, imaging, high-content, 3617.4 mouse cells; AID 1381, 2008; 220,000 compounds, 0.47% hits; test concentration mostly 20 µM; stimulated with dexamethasone, 1 µM; stronger effect = lower value; z-score, hits read low;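 active = plate z-score of nuclear minus cytoplasmic receptor signal below a set negative limit, without overly bright fluorescence or cell loss, cut at about -3.5 in these data, passing the limit was not always enough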;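 also: z-score of nuclear minus cytoplasmic ring GR-EGFP intensity difference per well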
#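 Also added: dexamethasone, 1.0 µM final. Medium: tet-free, stripped-serum medium. Detection: fixed, Hoechst-stained cells imaged at 10x for EGFP. Read-out: nuclear-to-cytoplasmic GR-EGFP distribution per well. Times: induction 48 h, compound 1 h, agonist 30 min.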
# MT stabilize HCS: microtubule stabilizers in HeLa cells, primary screen, imaging, high-content imaging | HeLa tubulin immunostaining HCS, 24 h; share of cells brighter than vehicle mean+2SD | % tubulin-high responders, % at 10 µM | 200,000 compounds, 0.83% hits | AID 2205, 2009;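 active = plate Z-score above 3 for both tubulin-high and condensed-nucleus cell shares, with cell loss under 80%, at 10 µM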;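 also: anti alpha tubulin signal scored within the nucleus-defined area of each cell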
# * hit, by the source's call; i = inactive; x = no result shown. Rows were chosen to be rich in hits. Some 8.9% of all compounds tested hit in one or more screens of this group.
SMILES,b-catenin transl,HSV augment,L major viab,Dynein transport,MT stabilize HCS
O=C(Nc1nc(-c2ccccn2)cs1)c1cc(Cl)ccc1[N+](=O)[O-],-2.7,i,100.0*,0.458,1.4
Cc1cccc(OCC2=NS(=O)(=O)c3ccccc3N2)c1,1.8,i,-2.1,-0.03,4.6
CCn1ccnc1CNCc1cn(-c2cc(C)ccc2C)nc1-c1ccccc1,-0.1,i,65.3*,2.05,2.7
CCc1cc2c(=O)n(N)c(CCC(=O)O)nc2s1,-1.7,i,-4.2,-0.624,1.0
Cc1ccc(SCCNC(=O)/C=C/c2ccc([N+](=O)[O-])cc2)cc1,0.2,i,61.8*,0.859,2.1
Cn1cc(CN2CCN(CCO)CC2)c(-c2ccc(Oc3ccccc3)cc2)n1,0.1,i,51.0*,0.215,4.4
O=C(Nc1nccs1)C1CC(=O)N(c2ccccc2Cl)C1 (centres undefined),x,i,-3.9,0.715,2.2
N#Cc1ccsc1NC(=O)COC(=O)c1cc2ccccc2cc1O,x,i,79.0*,-0.748,2.4
CN(C)CCNC(=O)c1cc(Sc2ccc(F)cc2)nc2ccccc12,3.6,i,16.1,0.24,2.1
O=c1c2c(nc(NCCO)n1CC1CCCCC1)-c1ccccc1CC21CCCC1,x,i,90.6*,-0.495,0.9
C=CCc1ccc(OCCCN2CCCC(C)C2)c(OC)c1 (centres undefined),4.3,i,99.6*,-0.604,2.5
CC1CCc2nn(CC(=O)N3CCCCCC3)cc2C1 (centres undefined),-2.3,i,-4.5,0.355,2.8
Cc1ccc(Sc2ccc(CN3CCCC3)cc2[N+](=O)[O-])cc1,2.0,i,82.5*,0.166,3.1
COc1ccc(C(C(=O)NC(C)(C)C)N(Cc2ccc(C)cc2)C(=O)CCC(=O)Nc2cc(C)on2)cc1 (centres undefined),0.2,i,94.4*,-0.866,2.7
COc1ccc(CSc2nc3ccccc3c(=O)n2CCCN2CCOCC2)cc1F,-0.3,i,97.9*,0.82,3.7
CCOC(=O)C1(Cc2ccc(Cl)cc2)CCN(Cc2cnc(N)nc2)CC1,1.4,i,53.2*,-0.642,2.7
CCC(=O)NC(Cc1ccccc1)c1ccc2c(c1)OCCCO2 (centres undefined),0.1,i,-5.6,2.29,4.2
O=C(CCl)Nc1cn(-c2ccccc2)nc1-c1ccccc1,0.6,i,98.8*,1.14,12.4
CN(CCCN1c2ccccc2CCc2ccccc21)CC(=O)c1ccc(Cl)cc1,x,i,x,x,x
CC(=O)NC(=S)Nc1ccc(NC(=S)NC(=O)/C=C/c2ccco2)cc1,1.8,i,x,-0.465,x
Cc1ccc(-c2cc(C(F)(F)F)n3ncc(C(=O)N4CCN(C)CC4)c3n2)cc1,-1.5,i,98.7*,-0.271,5.2
CCOc1ccc(OCC)c(NC(=O)CN2CCN(c3cccc(C)c3)C(C)C2)c1 (centres undefined),0.5,x,3.0,0.687,43.4*
CCCCNC(=O)c1cc2c(=O)n3cccc(C)c3nc2n(CCN2CCOCC2)c1=N,x,x,12.2,0.0408,2.6
O=C(Nc1nc2ccccc2[nH]1)C12CC3CC(CC(C3)C1)C2,-2.8,i,90.5*,-1.34,1.1
CC(=O)c1cccc(NC(=O)C2C(c3ccccc3)C2(Cl)Cl)c1 (centres undefined),-2.3,i,33.3,-0.607,1.6
SMILES,b-catenin transl,HSV augment,L major viab,Dynein transport,MT stabilize HCS
O=C(CSc1nc2ccccc2c(=O)n1-c1ccc(F)cc1)Nc1ccc(Cl)c(S(=O)(=O)N2CCOCC2)c1,-2.7,i,94.9*,-0.798,2.6
COc1ccc(Nc2ccc3c(c2)=NC2(CCCCC2)[N+]=3[O-])cc1,5.4,i,100.6*,-2.89,24.2
Brc1cccc(CNCCCN2CCOCC2)c1,1.1,i,21.8,-0.212,3.3
Cn1c(=O)c2c(nc(CN3CCc4ccccc4C3)n2Cc2ccccc2F)n(C)c1=O,2.1,i,61.2*,-0.821,2.6
CCN1CCCC1CNC(=O)c1cc2c(C)nc3ccccc3c2o1 (centres undefined),-0.3,i,100.3*,0.697,4.1
O=C(CCC1CCCN(C(=O)c2ccco2)C1)NCc1ccccc1F (centres undefined),-1.2,i,-0.6,-1.11,8.0
N#Cc1c(-c2ccc(F)cc2)cc(-c2cccnc2)nc1N,2.2,i,-3.6,-0.306,3.4
CC(/C=C/c1ccccc1)=N/NC(=O)c1cc([N+](=O)[O-])cc([N+](=O)[O-])c1,1.5,i,82.9*,0.606,5.4
COc1ccc(C(=O)NC(=S)Nc2cc3oc4ccccc4c3cc2OC)cc1,-3.6,i,41.9,0.379,2.6
CN(C)c1ccc(-c2noc(C3CCN(S(=O)(=O)c4ccc(C(=O)O)cc4)CC3)n2)cc1,x,i,0.1,0.648,4.0
CCOc1cc(-c2c(C#N)c(N)nc3c2CCCC3C)ccc1O (centres undefined),x,i,46.0,-0.412,22.5*
Cc1cccc(N2CCN(Cc3cn(C)nc3-c3ccccc3F)CC2)n1,102.7*,i,2.2,0.296,33.6*
CCOC(=O)C(NC(=O)c1cccc(Cl)c1)(Nc1nnc(C)s1)C(F)(F)F (centres undefined),-4.3,i,-3.5,-0.0954,2.5
O=c1c2ccccc2c(C=Nc2ccc(O)cc2)c(O)n1Cc1ccccc1,0.9,i,x,0.67,x
CCN1CCCC1CNC(=O)c1c(O)c2c([nH]c1=O)CCCC2 (centres undefined),-2.8,i,52.2*,-2.99,2.7
COc1ccc(N=C2C(=O)N3c4c(cccc42)C(C)=CC3(C)C)cc1,-1.3,i,97.1*,-2.97,5.1
CCOc1ccc(S(=O)(=O)Nc2cc(C)ccn2)c2ccccc12,-3.6,i,-0.5,-0.306,2.3
CCCCc1ccc(NC(=O)CN2NS(=O)(=O)c3ccccc3C2=O)cc1,-4.4,i,-1.5,0.27,1.8
Cc1noc(C)c1COc1cccc(C(=O)OCC(=O)N2CC(=O)Nc3ccccc32)c1,0.2,i,2.2,0.287,38.8*
COc1ccc2nc3sc(C(=O)N4CCN(C)CC4)cc3cc2c1,0.9,x,-4.9,-1.07,3.1
CSC1=NCCN1C(=O)c1cccs1,-6.5,i,5.6,1.62,4.5
CCOC(=O)N1CCC(N2CCN(S(=O)(=O)c3ccc4ccccc4c3)CC2)CC1,x,i,97.6*,0.392,2.2
CC(=O)N1N=C(c2cccc([N+](=O)[O-])c2)OC1c1ccc(Br)cc1 (centres undefined),-0.4,i,x,0.211,x
COCCCNC(=O)C(=O)C1C(=O)Nc2ccccc21 (centres undefined),3.3,i,-8.8,-0.332,3.7
COc1ccc(CNC(=O)Nc2cccc(C(F)(F)F)c2)cc1OC,-0.5,i,6.2,0.195,3.5
CCC(C)(C)NC(=O)C(c1ccc(OC)cc1)N(Cc1ccco1)C(=O)CCC(=O)Nc1cc(C)on1 (centres undefined),-3.4,i,96.3*,0.365,3.6
